ChEMBL document CHEMBL4270564, “Synergistic inhibition of the Hedgehog pathway by newly designed Smo and Gli antagonists bearing the isoflavone scaffold” (Eur J Med Chem, 2018)
Active and inactive are the calls of the source. No cut-off for these calls is given here.

What was measured:
[1] = molecular target: Protein smoothened (Mus musculus, UniProt P56726); experiment: Antagonist activity at smo in SAG-treated mouse Light2 cells after 48 hrs by renilla luciferase reporter gene assay; assay type: functional
How it was run: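 NIH3T3 Shh-Light II cells carry a stable Gli-responsive firefly luciferase reporter plus pRL-TK Renilla. They were stimulated with SAG 200 nM and treated with compound for 48 h. Read-out was dual-luciferase, as the Luciferase/Renilla ratio. Mean ± SD of three independent experiments, each in triplicate.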

[2] = molecular target: T1, Zinc finger protein GLI1 (Mus musculus, UniProt P47806); experiment: Inhibition of Gli1 transcriptional activity in mouse embroyonic fibroblasts after 24 hrs by renilla luciferase reporter gene assay
T1 sequence (P47806 whole entry): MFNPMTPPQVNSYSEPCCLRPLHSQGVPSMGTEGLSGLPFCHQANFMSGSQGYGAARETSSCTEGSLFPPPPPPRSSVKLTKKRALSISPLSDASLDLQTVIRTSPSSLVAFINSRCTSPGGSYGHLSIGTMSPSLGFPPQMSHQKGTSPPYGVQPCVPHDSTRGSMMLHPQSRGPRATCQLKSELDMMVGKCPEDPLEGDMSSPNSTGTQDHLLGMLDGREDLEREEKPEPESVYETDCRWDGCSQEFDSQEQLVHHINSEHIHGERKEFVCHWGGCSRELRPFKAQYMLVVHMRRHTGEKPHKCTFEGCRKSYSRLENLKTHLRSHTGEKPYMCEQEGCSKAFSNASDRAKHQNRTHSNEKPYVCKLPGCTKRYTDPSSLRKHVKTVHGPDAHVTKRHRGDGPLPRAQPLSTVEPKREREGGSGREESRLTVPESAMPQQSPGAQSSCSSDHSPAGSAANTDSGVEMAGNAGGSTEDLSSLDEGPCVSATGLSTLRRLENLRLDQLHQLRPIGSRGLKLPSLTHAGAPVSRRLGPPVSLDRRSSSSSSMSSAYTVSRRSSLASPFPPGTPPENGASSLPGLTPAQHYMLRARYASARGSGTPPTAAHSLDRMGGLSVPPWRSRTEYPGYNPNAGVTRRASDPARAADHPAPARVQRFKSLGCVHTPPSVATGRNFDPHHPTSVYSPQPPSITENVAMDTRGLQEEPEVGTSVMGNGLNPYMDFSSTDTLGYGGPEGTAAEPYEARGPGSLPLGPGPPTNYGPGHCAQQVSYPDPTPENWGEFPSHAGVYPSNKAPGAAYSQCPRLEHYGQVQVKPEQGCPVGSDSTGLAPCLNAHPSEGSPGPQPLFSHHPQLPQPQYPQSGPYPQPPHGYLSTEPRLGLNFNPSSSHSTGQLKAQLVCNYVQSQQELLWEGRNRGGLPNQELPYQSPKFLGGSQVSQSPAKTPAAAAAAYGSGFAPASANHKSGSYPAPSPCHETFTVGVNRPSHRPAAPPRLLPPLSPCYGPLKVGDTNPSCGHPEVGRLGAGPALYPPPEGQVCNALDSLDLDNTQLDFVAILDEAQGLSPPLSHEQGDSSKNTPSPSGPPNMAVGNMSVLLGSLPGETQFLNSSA
How it was run: (§1)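 Wild-type MEFs expressing ectopic Gli1 were transfected with 12XGliBS-Luc, pRL-TK Renilla and empty or Gli1 vector. They were exposed to rising compound concentrations for 24 h; DMSO-only controls. Luciferase/Renilla ratio; mean ± SD of three independent experiments.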

[3] = molecular target: T2, Zinc finger protein GLI1 (Mus musculus) (UniProt P47806); experiment: Inhibition of Gli1 transcriptional activity in Smo-/- mouse embroyonic fibroblasts up to 20 uM after 24 hrs by renilla luciferase reporter gene assay
T2 sequence (whole entry): T1 sequence (P47806 whole entry)
How it was run: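 Smo-/- MEFs were transfected with 12xGliBS-Luc and pRL-TK Renilla plus empty or Gli1 vector. They were treated with increasing concentrations of compound for 24 h; DMSO-only controls. Read-out was luciferase normalized to Renilla. Mean ± SD of three independent experiments; t-test versus DMSO.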

[4] = system: Medulloblastoma cell; experiment: Growth inhibition of mouse Ptch+/- medulloblastoma cells at 0.125 uM after 72 hrs relative to control; assay type: functional; details: read-out: GI
How it was run: (§2)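 Primary medulloblastoma cells were freshly isolated from Ptch+/- mouse tumors. They were kept in short-term culture in Neurobasal Media-A with B27 minus vitamin A to retain Hh sensitivity. Cells were exposed to single compounds for 72 h, and percent growth inhibition was reported as mean ± SD.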

[5] = system: Medulloblastoma cell; experiment: Growth inhibition of mouse Ptch+/- medulloblastoma cells at 0.25 uM after 72 hrs relative to control; assay type: functional; details: read-out: GI; how it was run: as §2
[6] = system: Medulloblastoma cell; experiment: Growth inhibition of mouse Ptch+/- medulloblastoma cells at 0.5 uM after 72 hrs relative to control; assay type: functional; details: read-out: GI; how it was run: as §2
[7] = system: Medulloblastoma cell; experiment: Growth inhibition of mouse Ptch+/- medulloblastoma cells at 1 uM after 72 hrs relative to control; assay type: functional; details: read-out: GI; how it was run: as §2
[8] = system: Medulloblastoma cell; experiment: Growth inhibition of mouse Ptch+/- medulloblastoma cells at 2 uM after 72 hrs relative to control; assay type: functional; details: read-out: GI
[9] = system: MEF; experiment: Downregulation of Gli1 levels in SuFu-/- mouse embroyonic fibroblasts up to 20 uM after 48 hrs by qRT-PCR
[10] = system: MEF; experiment: Downregulation of Gli2 levels in SuFu-/- mouse embroyonic fibroblasts up to 20 uM after 48 hrs by qRT-PCR
[11] = molecular target: Protein smoothened (Mus musculus) (UniProt P56726); experiment: Antagonist activity at smo in SuFu-/- mouse embroyonic fibroblasts assessed as downregulation of Gli1 mRNA levels after 48 hrs by qRT-PCR method; assay type: functional
How it was run: (§3)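 SuFu-/- MEFs were grown in DMEM with 10% FBS, antibiotics and L-glutamine, then treated with compound for 48 h; DMSO-only controls. Gli1 and Gli2 mRNA were measured by qRT-PCR and normalized to HPRT. Mean ± SD of three independent experiments; Student's t-test versus DMSO.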

[12] = system: Medulloblastoma cell; experiment: Synergistic growth inhibition of mouse Ptch+/- medulloblastoma cells at 0.125 uM after 72 hrs in presence of Gli inhibitor GlaB; assay type: functional; details: read-out: GI
How it was run: (§4)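 Freshly isolated Ptch+/- mouse medulloblastoma primary cells were held in short-term Neurobasal-A/B27 (minus vitamin A) culture. They were treated for 72 h with a binary combination of a Gli1 antagonist and a Smo antagonist, each at the stated concentration. Percent growth inhibition was reported.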

[13] = system: Medulloblastoma cell; experiment: Synergistic growth inhibition of mouse Ptch+/- medulloblastoma cells at 0.25 uM after 72 hrs in presence of Gli inhibitor GlaB; assay type: functional; details: read-out: GI; how it was run: as §4
[14] = system: Medulloblastoma cell; experiment: Synergistic growth inhibition of mouse Ptch+/- medulloblastoma cells at 0.5 uM after 72 hrs in presence of Gli inhibitor GlaB; assay type: functional; details: read-out: GI; how it was run: as §4
[15] = molecular target: Protein smoothened (Mus musculus) (UniProt P56726); experiment: Antagonist activity at smo in SuFu-/- mouse embroyonic fibroblasts assessed as downregulation of Gli2 mRNA levels after 48 hrs by qRT-PCR method; assay type: functional; how it was run: as §3
[16] = molecular target: T2, Zinc finger protein GLI1 (Mus musculus); experiment: Inhibition of Gli1 transcriptional activity in mouse embroyonic fibroblasts up to 30 uM after 24 hrs by renilla luciferase reporter gene assay; how it was run: as §1

Chain of Protein smoothened (P56726 whole entry): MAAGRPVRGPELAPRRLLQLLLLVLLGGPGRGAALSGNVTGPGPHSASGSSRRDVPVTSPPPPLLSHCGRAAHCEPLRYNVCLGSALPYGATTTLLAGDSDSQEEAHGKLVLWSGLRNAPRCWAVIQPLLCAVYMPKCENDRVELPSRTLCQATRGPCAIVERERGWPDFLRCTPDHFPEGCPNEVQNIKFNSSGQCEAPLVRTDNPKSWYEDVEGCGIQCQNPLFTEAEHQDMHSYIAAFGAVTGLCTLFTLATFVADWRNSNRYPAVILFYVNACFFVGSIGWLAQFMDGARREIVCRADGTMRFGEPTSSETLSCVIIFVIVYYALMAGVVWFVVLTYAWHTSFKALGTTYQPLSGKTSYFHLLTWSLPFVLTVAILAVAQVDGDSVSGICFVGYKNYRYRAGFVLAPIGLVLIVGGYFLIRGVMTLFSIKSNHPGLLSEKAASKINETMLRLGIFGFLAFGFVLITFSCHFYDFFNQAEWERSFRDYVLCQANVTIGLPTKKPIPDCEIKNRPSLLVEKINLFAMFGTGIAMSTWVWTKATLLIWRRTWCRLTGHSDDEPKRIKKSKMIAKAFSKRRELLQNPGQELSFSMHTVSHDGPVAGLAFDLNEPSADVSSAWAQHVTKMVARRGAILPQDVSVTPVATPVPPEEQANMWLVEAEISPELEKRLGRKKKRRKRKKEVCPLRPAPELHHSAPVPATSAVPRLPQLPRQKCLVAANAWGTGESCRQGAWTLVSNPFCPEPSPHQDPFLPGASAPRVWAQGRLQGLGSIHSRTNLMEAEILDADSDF
Chain of Protein smoothened (Mus musculus) (P56726 whole entry): as above

## COC(=O)c1ccc(COc2cc(-c3coc4cc(OC)cc(OC)c4c3=O)ccc2OC)cc1
[1]; read-out: IC50
  IC50: > 30 µM
[2]
  IC50: Nd(Toxic)

## COc1cc(OC)c2c(=O)c(-c3ccc(OC)c(OCc4ccccc4)c3)coc2c1
[1]; read-out: IC50
  IC50: 3.72 µM
[2]; read-out: IC50
  IC50: 17.1 µM

## COc1cc(OC)c2c(=O)c(-c3ccc(OC)c(OCc4ccc([N+](=O)[O-])cc4)c3)coc2c1
[1]; read-out: IC50
  IC50: > 30 µM
[2]
  IC50: Nd(Toxic)

## COc1cc(OC)c2c(=O)c(-c3ccc(OC)c(OCc4ccc(C(N)=O)cc4)c3)coc2c1
[1]; read-out: IC50
  IC50: > 30 µM
[2]
  IC50: Nd(Toxic)

## COc1cc(OC)c2c(=O)c(-c3ccc(OCc4ccccc4)c(OC)c3)coc2c1
[1]; read-out: IC50
  IC50: 6.92 µM
[2]; read-out: IC50
  IC50: 39.2 µM

## COc1cc(OC)c2c(=O)c(-c3ccc(OC)c(OCc4ccc(C(F)(F)F)cc4)c3)coc2c1
[1]; read-out: IC50
  IC50: 2.58 µM
[2]; read-out: IC50
  IC50: 11.5 µM
[3]
  inhibition: Active
[4]
  inhibition of growth at 0.125 µM: 37.7%
[5]
  inhibition of growth at 0.25 µM: 40.6%
[6]
  inhibition of growth at 0.5 µM: 44.5%
[7]
  inhibition of growth at 1 µM: 50.9%
[8]
  inhibition of growth at 2 µM: 54%
[9]
  Activity: Active
[10]
  Activity: Active

## COc1cc(OC)c2c(=O)c(-c3ccc(OCc4ccccc4)c(OCc4ccccc4)c3)coc2c1
[1]; read-out: IC50
  IC50: 0.29 µM
[2]; read-out: IC50
  IC50: 57.7 µM
[3]
  inhibition: inactive
[11]
  inhibition: inactive
[4]
  inhibition of growth at 0.125 µM: 33.3%
[5]
  inhibition of growth at 0.25 µM: 44.2%
[6]
  inhibition of growth at 0.5 µM: 51.4%
[7]
  inhibition of growth at 1 µM: 61.2%
[8]
  inhibition of growth at 2 µM: 66.6%
[12]
  inhibition of growth at 0.125 µM: 38.3%
[13]
  inhibition of growth at 0.25 µM: 63.4%
[14]
  inhibition of growth at 0.5 µM: 70%
[15]
  inhibition: inactive

## COc1cc(OC)c2c(=O)c(-c3ccc(OCc4ccc(C(F)(F)F)cc4)c(OC)c3)coc2c1
[1]; read-out: IC50
  IC50: 3.48 µM
[2]; read-out: IC50
  IC50: 55.3 µM
[3]
  inhibition: inactive
[11]
  inhibition: inactive
[4]
  inhibition of growth at 0.125 µM: 20.8%
[5]
  inhibition of growth at 0.25 µM: 23.5%
[6]
  inhibition of growth at 0.5 µM: 32.5%
[7]
  inhibition of growth at 1 µM: 51.8%
[8]
  inhibition of growth at 2 µM: 54.2%
[12]
  inhibition of growth at 0.125 µM: 33.5%
[13]
  inhibition of growth at 0.25 µM: 53.1%
[14]
  inhibition of growth at 0.5 µM: 60.1%
[15]
  inhibition: inactive

## COc1cc(OC)c2c(=O)c(-c3ccc(OC)c(OCc4ccc(C#N)cc4)c3)coc2c1
[1]; read-out: IC50
  IC50: 16 µM
[2]
  IC50: Nd(Toxic)

## COc1cc(OC)c2c(=O)c(-c3ccc(OCC=C(C)C)c(OCC=C(C)C)c3)coc2c1
[4]
  inhibition of growth at 0.125 µM: 28.6%
[5]
  inhibition of growth at 0.25 µM: 42.4%
[6]
  inhibition of growth at 0.5 µM: 46.6%
[7]
  inhibition of growth at 1 µM: 55.9%
[8]
  inhibition of growth at 2 µM: 65.1%

## COc1cc(OC)c2c(=O)c(-c3ccc(OC)c(OCC=C(C)C)c3)coc2c1
[1]; read-out: IC50
  IC50: 2.87 µM
[2]; read-out: IC50
  IC50: 5.7 µM
[3]
  inhibition: Active
[4]
  inhibition of growth at 0.125 µM: 5.9%
[5]
  inhibition of growth at 0.25 µM: 26.3%
[6]
  inhibition of growth at 0.5 µM: 29.2%
[7]
  inhibition of growth at 1 µM: 35.6%
[8]
  inhibition of growth at 2 µM: 55.4%
[9]
  Activity: Active
[10]
  Activity: Active

## COc1cc(OC)c2c(=O)c(-c3cccc(OCC=C(C)C)c3)coc2c1
[1]; read-out: IC50
  IC50: > 30 µM
[2]; read-out: IC50
  IC50: > 20 µM

## CS(=O)(=O)c1ccc(C(=O)Nc2ccc(Cl)c(-c3ccccn3)c2)c(Cl)c1
[16]
  inhibition: inactive

## COc1cc(OC)c2c(=O)c(-c3cccc(O)c3)coc2c1
[1]; read-out: IC50
  IC50: > 30 µM
[2]
  IC50: Nd(Toxic)

## COc1cc(OC)c2c(=O)c(-c3ccc(OC)c(OC/C=C(\C)CCC=C(C)C)c3)coc2c1
[1]; read-out: IC50
  IC50: 3.61 µM
[2]; read-out: IC50
  IC50: 21.2 µM

## COc1cc(OC)c2c(=O)c(-c3ccc(OC/C=C(\C)CCC=C(C)C)c(OC)c3)coc2c1
[1]
  IC50: Nd(Toxic)
[2]
  IC50: Nd(Toxic)

## COc1cc(OC)c2c(=O)c(-c3cccc(OCc4ccc(C(F)(F)F)cc4)c3)coc2c1
[1]; read-out: IC50
  IC50: 10.5 µM
[2]; read-out: IC50
  IC50: 26.7 µM

## COc1cc(OC)c2c(=O)c(-c3ccc(OCC=C(C)C)c(OC)c3)coc2c1
[1]; read-out: IC50
  IC50: 6.97 µM
[2]; read-out: IC50
  IC50: 10.7 µM
